Values after ≈ are worked out from the molar mass of the structure shown.
How the values were obtained:
[1] = tested on: Escherichia coli; assay: Antimicrobial activity against tolC deficient Escherichia coli by after 2 hrs; assay type: functional
Summary of the method: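 ΔtolC E. coli grown in 200 μl LB at 37°C for 2 h across a range of antibiotic concentrations, read by A600. MIC is the lowest concentration giving 95% growth inhibition relative to an untreated culture.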

[2] = tested on: Escherichia coli; assay: Inhibition of protein synthesis in Escherichia coli assessed as green fluorescent protein synthesis by coupled transcription-translation assay; assay type: functional, organism-based
Summary of the method: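 E. coli lysate coupled transcription-translation with a GFP template, run with and without antibiotic at increasing concentrations. GFP measured by fluorescence scanning and native PAGE. Triplicates, expressed as percent of fluorescence without antibiotic.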

[3] = tested on: Streptomyces hygroscopicus; assay: Activity at Streptomyces hygroscopicus recombinant N-terminal His-tagged Hyg26 reductase expressed in Escherichia coli BL21 (DE3)
Summary of the method: (§1)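 His-tagged Hyg26, expressed in E. coli BL21-CodonPlus(DE3) and purified on Ni-NTA. Reductase kinetics: 800 ng enzyme, 50 mM phosphate pH 6 with 2 mM TCEP, 37°C, 15 min. NADH fixed at 60 mM with antibiotic 2–60 mM; for NADH, HA fixed at 20 mM with NADH 0.25–10 mM. DHHA-type product quantified by reverse-phase HPLC peak area. Duplicates averaged and fitted for kinetic parameters.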

[4] = tested on: Streptomyces hygroscopicus; assay: Ratio of Kcat to Km for Streptomyces hygroscopicus recombinant N-terminal His-tagged Hyg26 reductase expressed in Escherichia coli BL21 (DE3); summary of the method: as §1
[5] = tested on: Streptomyces hygroscopicus; assay: Antimicrobial activity against hyg19 deficient Streptomyces hygroscopicus SCH30 by after 48 hrs by agar plate dilution method; assay type: functional; conditions: SCH30, 48 h
Summary of the method: (§2)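 Spores plated on yeast extract malt extract agar containing a series of HA concentrations, incubated 48 h at 30°C, then scored for growth. MIC taken as the lowest HA concentration preventing visible growth of at least 95% of CFU.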

[6] = tested on: Streptomyces hygroscopicus; assay: Antimicrobial activity against wild type Streptomyces hygroscopicus by after 48 hrs by agar plate dilution method; assay type: functional; summary of the method: as §2
[7] = tested on: Streptomyces hygroscopicus; assay: Antimicrobial activity against hyg20 deficient Streptomyces hygroscopicus SCH30 by after 48 hrs by agar plate dilution method; assay type: functional; conditions: SCH30, 48 h; summary of the method: as §2
[8] = tested on: Streptomyces hygroscopicus; assay: Antimicrobial activity against hyg28 deficient Streptomyces hygroscopicus SCH30 by after 48 hrs by agar plate dilution method; assay type: functional; conditions: SCH30, 48 h; summary of the method: as §2
[9] = tested on: Streptomyces lividans; assay: Antimicrobial activity against Streptomyces lividans by after 48 hrs by agar plate dilution method; assay type: functional; summary of the method: as §2
[10] = tested on: Streptomyces hygroscopicus; assay: Antimicrobial activity against hyg19-hyg20-hyg21 deficient Streptomyces hygroscopicus SCH30 by after 48 hrs by agar plate dilution method; assay type: functional; conditions: SCH30, 48 h; summary of the method: as §2

## CO[C@@H]1[C@H](O)[C@@H](O)[C@@H](NC(=O)/C(C)=C/c2ccc(O[C@@H]3O[C@H](C(C)O)[C@@H](O)[C@@H]3O)c(O)c2)[C@@H](O)[C@@H]1O (stereo partly drawn) [5'-DIHYDROMETHOXYHYGROMYCIN A]
[1]
  MIC: 150 µg/mL (≈ 291 µM)
[2]
  IC50: 7400 nM
  IC90: 50000 nM

## C/C(=C\c1ccc(O[C@@H]2O[C@H](C(C)O)[C@@H](O)[C@@H]2O)c(O)c1)C(=O)N[C@@H]1[C@H](O)[C@@H](O)[C@@H](O)[C@@H](O)[C@@H]1O (stereo partly drawn)
[1]
  MIC: 150 µg/mL (≈ 299 µM)
[2]
  IC50: 2700 nM
  IC90: 14100 nM

## CC(=O)[C@H]1O[C@@H](Oc2ccc(/C=C(\C)C(=O)N[C@@H]3[C@H](O)[C@@H](O)[C@@H](O)[C@@H](O)[C@@H]3O)cc2O)[C@@H](O)[C@@H]1O [DESMETHYLENEHYGROMYCIN A]
[3]
  Km: 63.6 mM
  kcat: 31.7 s⁻¹
[1]
  MIC: 150 µg/mL (≈ 300 µM)
[4]
  kcat/Km: 0.9 ×10³ /M/s
[2]
  IC50: 320 nM
  IC90: 1000 nM

## CO[C@@H]1[C@H](O)[C@@H](O)[C@@H](NC(=O)/C(C)=C/c2ccc(O[C@@H]3O[C@H](C(C)=O)[C@@H](O)[C@@H]3O)c(O)c2)[C@@H](O)[C@@H]1O [METHOXYHYGROMYCIN A]
[3]
  Km: 19.8 mM
  kcat: 15.5 s⁻¹
[1]
  MIC: 150 µg/mL (≈ 292 µM)
[4]
  kcat/Km: 0.9 ×10³ /M/s
[2]
  IC50: 500 nM
  IC90: 2000 nM

## CC(=O)[C@H]1O[C@@H](Oc2ccc(/C=C(\C)C(=O)N[C@@H]3[C@H](O)[C@@H](O)[C@H]4OCO[C@H]4[C@@H]3O)cc2O)[C@@H](O)[C@@H]1O [HYGROMYCIN A]
[3]
  Km: 5.8 mM
  kcat: 5.1 s⁻¹
[1]
  MIC: 10 µg/mL (≈ 19.6 µM)
[5]
  MIC: 400 µg/mL (≈ 782 µM)
[6]
  MIC: 400 µg/mL (≈ 782 µM)
[7]
  MIC: 300 µg/mL (≈ 587 µM)
[4]
  kcat/Km: 1 ×10³ /M/s
[2]
  IC50: 180 nM
  IC90: 250 nM
[8]
  MIC: 300 µg/mL (≈ 587 µM)
[9]
  MIC: 20 µg/mL (≈ 39.1 µM)
[10]
  MIC: 75 µg/mL (≈ 147 µM)

## C/C(=C\c1ccc(O[C@@H]2O[C@H](C(C)O)[C@@H](O)[C@@H]2O)c(O)c1)C(=O)N[C@@H]1[C@H](O)[C@@H](O)[C@H]2OCO[C@H]2[C@@H]1O (stereo partly drawn)
[1]
  MIC: 20 µg/mL (≈ 38.9 µM)
[2]
  IC50: 300 nM
  IC90: 1500 nM

— ChEMBL document CHEMBL1649279, “The final step of hygromycin A biosynthesis, oxidation of C-5''-dihydrohygromycin A, is linked to a putative proton gradient-dependent efflux” (Antimicrob Agents Chemother, 2009)
